Test [1] is described as follows: SK-BR-3 cell growth inhibitors, pilot screen, 24 h, human (AID 572;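 active means viability at or below 10% of carrier control in both of two separate runs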;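 further: compound exposure lasted between 18 and 24 h rather than exactly 24 h; 100% = carrier-treated control wells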). The settings on record: SK-BR-3 viability, CellTiter-Glo luminescence, at 10 µM, stronger effect = lower value. A general note: Cellular ATP, detected with luciferase, serves as a proxy for viable cell number.
Test [2] in a line: HUVEC growth inhibition – cell-based, human, primary screen (AID 575).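 Further: 100% = median of untreated cell wells with 0.1% DMSO on each plate.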 The note with it: HUVEC proliferation, CellTiter-Glo luminescence, 72 h; at 10 µM; stronger effect = lower value. An outline of the steps:
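Test system – primary HUVEC, no more than 12 passages · Dosing – one dose, 10 µM final, 0.1% DMSO · Times – 72 h treatment at 37 °C · Measured by – ATP-based CellTiter-Glo luminescent read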

Test [3] in a line: growth inhibitors of H69AR lung tumor, primary screen, human, duplicate replicates (AID 580;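 active means viability at or under a set limit in both replicates, limit being median viability minus 3 SD, cut at about 48% in these data, passing the limit was not always enough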;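 further: 100% = mean luminescence of untreated wells and 0% = no signal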). The note with it: H69AR lung tumor cells viability, ATP luminescence, 72 h; at 10 µM; stronger effect = lower value.
Test [4] is described as follows: reversal of MRP1-mediated doxorubicin resistance, pilot screen, H69AR cells, doxorubicin co-treatment (AID 601;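 active means viability loss from added drug above about 55%, and viability with drug at most 40%, in both replicates, limit read from the data, passing the limit was not always enough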). The note with it: CellTiter-Glo, 72 h, at 10 µM; for differential viability (reversal): stronger effect = higher value.
Test [5] in a line: 384-well plate pilot, post-Golgi transport modulator project, inhibition of yeast transport mutant growth (AID 636; in the data active means inhibition above about 31%). The settings on record: absorbance 615 nm, about 18 h, stronger effect = higher value.
Test [6] is described as follows: growth suppression of yeast trafficking mutant, preliminary HTS, modulators of trafficking downstream of Golgi apparatus project, 1536-format plate, OD 615 nm (AID 637; in the data active means inhibition above about 30%). The note with it: yeast transport mutant growth, absorbance 615 nm, 18 h; stronger effect = higher value.
[7] abbreviates: H69AR cells + 2 uM doxorubicin, measured here: viability with 2 uM doxorubicin, stronger effect = lower value.
Setting [8] is: H69AR cells, compound alone cytotoxicity.

Active and inactive are the calls of the source.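 How the source made its calls, unless noted: active means viability at or below 30% in both replicate assays; inconclusive means viability at or below 30% in just one of the two assays; inactive means the rest.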

Usually viability stands for a read-out of living cells in per cent, often relative to untreated cells. By inhibition is commonly meant the relative decrease from the control value, in per cent. As to `Cc1cc(=O)c2n(Cc3ccccc3Cl)nc[n+]2[nH]1`, the viability in test [1] is 115% (inactive); in test [2] it was 100% (inactive); in test [3], 97.1% (inactive); in test [4] (setting [7]), 88.3%; in test [4] (setting [8]), 97.1%. For the same molecule, in test [4] (H69AR cells + 2 uM doxorubicin), the differential viability (reversal) was 8.77% (inactive). Besides, the inhibition in test [5] was -4.4% (inactive); in test [6], 0% (inactive).
Take `C1CCC(C(CC2CCCCN2)C2CCCCC2)CC1` (stereo unspecified): the viability was 2% (active) in test [1], 2.58% (active) in test [2], 1.26% in test [4] (setting [7]) and 1.55% in test [4] (setting [8]). In addition, the differential viability (reversal) in test [4] (H69AR cells + 2 uM doxorubicin) is 0.29% (inactive).
For the molecule `COc1ccc(C)cc1-n1c(N)c(C#N)c(C#N)c1-c1ccc(OC)c(OC)c1OC`, the figures for the viability in test [1], in test [2] and in test [3] were 97% (inactive), 68.7% (inactive) and 72.9% (inactive), respectively. Besides, the inhibition in test [5] is -3.51% (inactive); in test [6], -1.31% (inactive).
On to `Cc1cc(C(=O)COc2cccc3cccnc23)c(C)n1C`, for which the viability was 95% (inactive) in test [1], 80.9% (inactive) in test [2], 70.8% in test [4] (setting [7]) and 59.1% in test [4] (setting [8]). In addition, in test [4] (H69AR cells + 2 uM doxorubicin), the differential viability (reversal) was -11.7% (inactive). The inhibition in test [5] is -2.67% (inactive); in test [6] it was -3.64% (inactive).
For `O=C1c2ccccc2-c2ccc(C(=O)N3CCOCC3)cc21`, the viability in test [1] is 87% (inactive); in test [2], 105% (inactive); in test [3], 89.7% (inactive); in test [4] (setting [7]), 92.5%; in test [4] (setting [8]), 89.7%. The differential viability (reversal) in test [4] (H69AR cells + 2 uM doxorubicin) was -2.82% (inactive). For the same molecule, the figures for the inhibition in test [5] and in test [6] were -2.7% (inactive) and 29.4% (inactive), respectively.
With `CC1CCN(CCc2nc3cc(NS(=O)(=O)c4ccc(F)cc4)ccc3n2C)CC1`, the viability was 89% (inactive) in test [1], 77.6% (inactive) in test [2], 55.5% in test [4] (setting [7]) and 52.4% in test [4] (setting [8]). For the same molecule, in test [4] (H69AR cells + 2 uM doxorubicin), the differential viability (reversal) is -3.08% (inactive). Also, the inhibition was -2.33% (inactive) in test [5] and 0.97% (inactive) in test [6].
As to `COc1ccccc1C(=O)NCC(=O)Nc1ccccc1`, the viability was 104% (inactive) in test [1]; 98.2% (inactive) in test [2]; 98.5% (inactive) in test [3]; 100% in test [4] (setting [7]); 98.5% in test [4] (setting [8]). In addition, the differential viability (reversal) in test [4] (H69AR cells + 2 uM doxorubicin) was -1.45% (inactive). The values for the inhibition in test [5] and in test [6] were -8.08% (inactive) and 2.91% (inactive), respectively.
`CN1CCN(CCCN2c3ccccc3Sc3ccc(Cl)cc32)CC1`: the viability is 25% in test [1], 3.48% (active) in test [2], 58.6% in test [4] (setting [7]) and 43.1% in test [4] (setting [8]). Moreover, the differential viability (reversal) in test [4] (H69AR cells + 2 uM doxorubicin) was -15.4% (inactive).
Take `Nc1ccc(S(=O)(=O)c2cccc(N)c2)cc1`: the viability was 62% (inactive) in test [1]; 100% (inactive) in test [2]; 96.2% (inactive) in test [3]; 84.4% in test [4] (setting [7]); 96.2% in test [4] (setting [8]). Also, the differential viability (reversal) in test [4] (H69AR cells + 2 uM doxorubicin) was 11.8% (inactive). Moreover, the inhibition in test [5] is -9.18% (inactive); in test [6], 1.64% (inactive).
Consider `COC(=O)c1[nH]c2ccc(C)cc2c1NC(=O)CN1CCCC(C)(C)C1`, for which the viability was 125% (inactive) in test [1], 77.6% (inactive) in test [2], 42.2% in test [4] (setting [7]) and 39.1% in test [4] (setting [8]). Besides, in test [4] (H69AR cells + 2 uM doxorubicin), the differential viability (reversal) was -3% (inactive). Also, the inhibition in test [5] was -5.87% (inactive); in test [6], 4.91% (inactive).
As for `CN(C)CCCN1c2ccccc2Sc2ccc(C(F)(F)F)cc21`, the viability was 4.5% (active) in test [1], 56.8% (inactive) in test [2], 51% in test [4] (setting [7]) and 11.7% in test [4] (setting [8]). The differential viability (reversal) in test [4] (H69AR cells + 2 uM doxorubicin) was -39.3% (inactive).
In the case of `COc1ccccc1NC(=O)N(Cc1ccco1)Cc1cc2c(C)ccc(C)c2[nH]c1=O`, the viability in test [1] was 70% (inactive); in test [2], 71.1% (inactive); in test [4] (setting [7]), 50.9%; in test [4] (setting [8]) it was 22.1%. In test [4] (H69AR cells + 2 uM doxorubicin), the differential viability (reversal) is -28.8% (inactive). Moreover, the inhibition is -2.88% (inactive) in test [5] and -2.55% (inactive) in test [6].
Take `O=C(C1CCCCC1)N1CCC(c2nc3c(nnn3Cc3ccccc3Cl)c(=O)[nH]2)CC1`: the values for the viability in test [1], in test [2] and in test [3] were 90% (inactive), 83.6% (inactive) and 73.9% (inactive), respectively. Besides, the inhibition in test [5] is -3.24% (inactive); in test [6], -9.27% (inactive).
On to `CN(C)CCCN1c2ccccc2Sc2ccc(Cl)cc21`, for which the viability in test [1] is 71% (inactive); in test [2], 2.62% (active); in test [4] (setting [7]), 28.3%; in test [4] (setting [8]), 1.67%. Moreover, in test [4] (H69AR cells + 2 uM doxorubicin), the differential viability (reversal) is -26.7% (inactive). Further, the figures for the inhibition in test [5] and in test [6] were -0.91% (inactive) and 7.17% (inactive), respectively.
Turning to `COC(=O)CSc1nnc(-c2cccs2)n1-c1ccc(Cl)cc1`, the viability in test [1] was 88% (inactive); in test [2], 93.8% (inactive); in test [3], 89.8% (inactive); in test [4] (setting [7]) it was 83.1%; in test [4] (setting [8]), 89.8%. In addition, in test [4] (H69AR cells + 2 uM doxorubicin), the differential viability (reversal) was 6.75% (inactive). Also, the inhibition was -8.49% (inactive) in test [5] and -4.68% (inactive) in test [6].
As for `CCOC(=O)N1CCC(n2c(SCC(=O)NCc3ccco3)nc3ccsc3c2=O)CC1`, the viability in test [1] was 81% (inactive); in test [2] it was 88.3% (inactive); in test [3], 78.5% (inactive). Besides, the inhibition in test [5] was -3.55% (inactive); in test [6] it was 2.67% (inactive).
With `Cc1nnc(SCCn2c(Br)nc3c2c(=O)n(C)c(=O)n3C)s1`, the viability in test [1] was 95% (inactive); in test [2], 106% (inactive); in test [3], 98.2% (inactive); in test [4] (setting [7]), 97.5%; in test [4] (setting [8]) it was 98.2%. The differential viability (reversal) in test [4] (H69AR cells + 2 uM doxorubicin) is 0.705% (inactive). Moreover, the inhibition was -1.76% (inactive) in test [5] and -5.09% (inactive) in test [6].
Turning to `OCCN1CCN(CCCN2c3ccccc3Sc3ccc(C(F)(F)F)cc32)CC1`, the viability was 3% (active) in test [1], 2.4% (active) in test [2], 3.77% in test [4] (setting [7]) and 1.03% in test [4] (setting [8]). Besides, in test [4] (H69AR cells + 2 uM doxorubicin), the differential viability (reversal) was -2.74% (inactive).
On to `CCCSc1ccc2nc(NC(=O)OC)[nH]c2c1`, for which the viability was 95% (inactive) in test [1], 43.2% (inactive) in test [2], 48.9% in test [4] (setting [7]) and 20.3% in test [4] (setting [8]). The differential viability (reversal) in test [4] (H69AR cells + 2 uM doxorubicin) is -28.6% (inactive). For the same molecule, the inhibition was -1.56% (inactive) in test [5] and 0.17% (inactive) in test [6].
`Cc1cccc(OCC(=O)Nc2cc(C)ccc2O)c1`: the viability in test [1] is 105% (inactive); in test [2] it was 75.3% (inactive); in test [4] (setting [7]), 51.4%; in test [4] (setting [8]), 37.4%. The differential viability (reversal) in test [4] (H69AR cells + 2 uM doxorubicin) is -14% (inactive). Also, the figures for the inhibition in test [5] and in test [6] were -6.16% (inactive) and 0.18% (inactive), respectively.
Consider `CC1=C(C)C(=O)C(CCCCC#CCCCC#CCO)=C(C)C1=O`, for which the viability in test [1] is 62% (inactive); in test [2] it was 78.8% (inactive); in test [3], 56.6% (inactive); in test [4] (setting [7]) it was 32.8%; in test [4] (setting [8]), 56.6%. In addition, the differential viability (reversal) in test [4] (H69AR cells + 2 uM doxorubicin) is 23.8% (inactive). The figures for the inhibition in test [5] and in test [6] were 2.99% (inactive) and -1.5% (inactive), respectively.
On to `CCC(=O)Nc1cc(Cl)ccc1N1CCN(C(=O)CC)CC1`, for which the viability in test [1] is 70% (inactive); in test [2], 92.6% (inactive); in test [3], 88.5% (inactive); in test [4] (setting [7]) it was 85%; in test [4] (setting [8]), 88.5%. In addition, the differential viability (reversal) in test [4] (H69AR cells + 2 uM doxorubicin) was 3.43% (inactive). The inhibition in test [5] was -4.66% (inactive); in test [6], 0.73% (inactive).
With `O=C(O)COc1cccc(NC(=O)C2CCCO2)c1` (stereo unspecified), the viability is 81% (inactive) in test [1]; 102% (inactive) in test [2]; 93.3% (inactive) in test [3]; 104% in test [4] (setting [7]); 93.3% in test [4] (setting [8]). The differential viability (reversal) in test [4] (H69AR cells + 2 uM doxorubicin) was -10.7% (inactive). For the same molecule, the inhibition in test [5] is 0.14% (inactive); in test [6] it was 10.9% (inactive).

Values taken from PubChem BioAssay.
